We go through one compound from ChEMBL document CHEMBL1157613, “Salicylic acid based small molecule inhibitor for the oncogenic Src homology-2 domain containing protein tyrosine phosphatase-2 (SHP2)” (J Med Chem, 2010).

The term IC50 denotes the concentration that gives 50% inhibition.

Test [1] addresses T1, Dual specificity protein phosphatase CDC14A (Homo sapiens, UniProt Q9UNH5).
T1 sequence (Q9UNH5 whole entry): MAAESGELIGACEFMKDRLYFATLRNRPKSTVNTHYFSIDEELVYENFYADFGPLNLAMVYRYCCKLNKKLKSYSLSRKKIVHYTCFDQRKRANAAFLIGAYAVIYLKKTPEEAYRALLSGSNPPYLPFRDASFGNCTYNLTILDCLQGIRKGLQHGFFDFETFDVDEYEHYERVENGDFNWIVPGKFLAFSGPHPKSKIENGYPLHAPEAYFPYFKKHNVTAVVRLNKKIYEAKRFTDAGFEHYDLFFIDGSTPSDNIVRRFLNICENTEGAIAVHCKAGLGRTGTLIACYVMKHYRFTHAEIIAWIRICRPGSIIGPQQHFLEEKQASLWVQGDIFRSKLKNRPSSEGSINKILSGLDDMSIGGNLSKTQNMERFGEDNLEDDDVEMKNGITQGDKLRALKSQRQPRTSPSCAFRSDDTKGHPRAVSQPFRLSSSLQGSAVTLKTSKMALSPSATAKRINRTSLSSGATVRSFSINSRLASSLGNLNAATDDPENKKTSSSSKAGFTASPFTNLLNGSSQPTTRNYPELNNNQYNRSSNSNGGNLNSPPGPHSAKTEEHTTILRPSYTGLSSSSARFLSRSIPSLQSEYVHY
Description: Inhibition of Cdc14A expressed in Escherichia coli assessed as inhibition of p-nitrophenyl phosphate hydrolysis at pH 7 by spectrophotometry.

For test [2], the target named is T2, Tyrosine-protein phosphatase non-receptor type 1 (Homo sapiens, UniProt P18031).
T2 sequence (P18031 whole entry): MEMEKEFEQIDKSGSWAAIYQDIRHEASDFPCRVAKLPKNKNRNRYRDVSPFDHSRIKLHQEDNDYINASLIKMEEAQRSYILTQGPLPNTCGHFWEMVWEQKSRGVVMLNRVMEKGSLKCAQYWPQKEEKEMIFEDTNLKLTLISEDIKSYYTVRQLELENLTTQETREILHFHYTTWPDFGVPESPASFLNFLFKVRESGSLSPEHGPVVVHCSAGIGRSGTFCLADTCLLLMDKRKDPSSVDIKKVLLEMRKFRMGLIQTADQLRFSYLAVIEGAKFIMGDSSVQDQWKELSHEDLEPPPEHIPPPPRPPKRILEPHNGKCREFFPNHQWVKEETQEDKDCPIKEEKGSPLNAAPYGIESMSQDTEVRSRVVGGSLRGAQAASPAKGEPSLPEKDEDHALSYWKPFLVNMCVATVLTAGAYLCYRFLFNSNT
Description: Inhibition of PTP1B expressed in Escherichia coli assessed as inhibition of p-nitrophenyl phosphate hydrolysis at pH 7 by spectrophotometry.

Test [3] addresses T3, Tyrosine-protein phosphatase non-receptor type 22 (Homo sapiens, UniProt Q9Y2R2).
T3 sequence (Q9Y2R2 whole entry): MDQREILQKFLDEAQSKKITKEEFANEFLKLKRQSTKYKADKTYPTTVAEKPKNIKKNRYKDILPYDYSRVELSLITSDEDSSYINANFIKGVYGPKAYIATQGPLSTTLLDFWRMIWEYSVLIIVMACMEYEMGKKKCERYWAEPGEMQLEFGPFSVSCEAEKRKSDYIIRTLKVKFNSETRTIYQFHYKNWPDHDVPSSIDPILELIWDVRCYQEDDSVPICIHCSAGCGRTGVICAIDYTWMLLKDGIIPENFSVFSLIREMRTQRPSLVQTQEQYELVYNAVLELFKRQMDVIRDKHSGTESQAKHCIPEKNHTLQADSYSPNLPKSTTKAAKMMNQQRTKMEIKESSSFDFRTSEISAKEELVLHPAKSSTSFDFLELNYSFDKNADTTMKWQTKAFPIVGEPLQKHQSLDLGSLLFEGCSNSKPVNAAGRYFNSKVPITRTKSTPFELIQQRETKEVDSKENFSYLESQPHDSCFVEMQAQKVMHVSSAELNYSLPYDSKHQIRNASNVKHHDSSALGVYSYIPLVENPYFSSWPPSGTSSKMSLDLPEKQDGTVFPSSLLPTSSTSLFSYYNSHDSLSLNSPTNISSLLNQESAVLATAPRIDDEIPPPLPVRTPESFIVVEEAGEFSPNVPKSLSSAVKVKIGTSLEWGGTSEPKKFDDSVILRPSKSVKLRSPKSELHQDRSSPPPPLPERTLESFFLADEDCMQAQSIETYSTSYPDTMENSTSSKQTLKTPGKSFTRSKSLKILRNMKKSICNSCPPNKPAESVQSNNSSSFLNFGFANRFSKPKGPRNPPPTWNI
Description: Inhibition of Lyp expressed in Escherichia coli assessed as inhibition of p-nitrophenyl phosphate hydrolysis at pH 7 by spectrophotometry.

Test [4] deals with T4, Tyrosine-protein phosphatase non-receptor type 11 (Mus musculus) (UniProt P35235).
T4 sequence (whole entry): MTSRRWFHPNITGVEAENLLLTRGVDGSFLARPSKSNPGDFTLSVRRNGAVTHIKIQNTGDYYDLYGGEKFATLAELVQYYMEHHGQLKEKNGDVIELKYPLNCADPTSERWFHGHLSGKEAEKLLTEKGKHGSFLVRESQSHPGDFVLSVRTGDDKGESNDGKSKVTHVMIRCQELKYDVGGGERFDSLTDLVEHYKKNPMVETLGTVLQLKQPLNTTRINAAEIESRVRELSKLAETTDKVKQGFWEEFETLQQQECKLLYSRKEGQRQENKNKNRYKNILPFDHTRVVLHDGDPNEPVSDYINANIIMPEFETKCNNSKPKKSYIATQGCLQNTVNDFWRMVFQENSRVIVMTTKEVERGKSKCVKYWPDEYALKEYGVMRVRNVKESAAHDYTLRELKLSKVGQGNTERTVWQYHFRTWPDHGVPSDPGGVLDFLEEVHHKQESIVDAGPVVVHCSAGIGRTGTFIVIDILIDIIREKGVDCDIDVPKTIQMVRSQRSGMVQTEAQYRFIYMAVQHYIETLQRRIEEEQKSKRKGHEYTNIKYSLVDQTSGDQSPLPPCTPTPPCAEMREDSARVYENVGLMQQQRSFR
Kind of test: Inhibition of SHP2-dependent ERK1/2 activation in EGF-stimulated mouse NIH/3T3 cells assessed as phosphorylated ERK1/2 level at 10 uM treated for 3 hrs before EGF challenge measured after 60 mins of EGF stimulation by immunoblot analysis. The test is classed as cell-based. To be noted: NIH3T3. (In general: A western blot detects proteins with antibodies after separation by electrophoresis.)

The target of test [5] is Receptor-type tyrosine-protein phosphatase alpha (Homo sapiens, UniProt P18433). Description: Inhibition of PTPalpha expressed in Escherichia coli assessed as inhibition of p-nitrophenyl phosphate hydrolysis at pH 7 by spectrophotometry.
Another test is filed under the species Mus musculus. Kind of test: Antiproliferative activity against GM-CSF-stimulated C57/BL6 mouse low density BM-MNC expressing SHP2 E76K mutant assessed as inhibition of hyperproliferation at 10 uM after 16 hrs by [3H]thymidine incorporation assay. The note with it: C57Bl/6. Format: functional. In a few lines: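 Marrow low-density mononuclear cells from C57Bl/6 mice (Ficoll), prestimulated 24 h with SCF, G-CSF, Tpo (100 ng/mL), retrovirally transduced 48 h with wild-type SHP2, D61Y or E76K, EGFP-sorted. Starved 4 h in 0.2% BSA; 5 × 10^4 cells cultured 16 h in GM-CSF 0-1 ng/mL ± 10 μM compound, then pulsed with 1.0 μCi [3H]thymidine for 6-8 h; counts per minute; n = 3.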
For orientation: Incorporation of labelled thymidine or its analogues reports DNA synthesis.

Structures are written as SMILES. Calls of active or inactive are those of the source. The rule behind the calls is not given here. Bounds are passed on as bounds.

Chain of Receptor-type tyrosine-protein phosphatase alpha (P18433 whole entry): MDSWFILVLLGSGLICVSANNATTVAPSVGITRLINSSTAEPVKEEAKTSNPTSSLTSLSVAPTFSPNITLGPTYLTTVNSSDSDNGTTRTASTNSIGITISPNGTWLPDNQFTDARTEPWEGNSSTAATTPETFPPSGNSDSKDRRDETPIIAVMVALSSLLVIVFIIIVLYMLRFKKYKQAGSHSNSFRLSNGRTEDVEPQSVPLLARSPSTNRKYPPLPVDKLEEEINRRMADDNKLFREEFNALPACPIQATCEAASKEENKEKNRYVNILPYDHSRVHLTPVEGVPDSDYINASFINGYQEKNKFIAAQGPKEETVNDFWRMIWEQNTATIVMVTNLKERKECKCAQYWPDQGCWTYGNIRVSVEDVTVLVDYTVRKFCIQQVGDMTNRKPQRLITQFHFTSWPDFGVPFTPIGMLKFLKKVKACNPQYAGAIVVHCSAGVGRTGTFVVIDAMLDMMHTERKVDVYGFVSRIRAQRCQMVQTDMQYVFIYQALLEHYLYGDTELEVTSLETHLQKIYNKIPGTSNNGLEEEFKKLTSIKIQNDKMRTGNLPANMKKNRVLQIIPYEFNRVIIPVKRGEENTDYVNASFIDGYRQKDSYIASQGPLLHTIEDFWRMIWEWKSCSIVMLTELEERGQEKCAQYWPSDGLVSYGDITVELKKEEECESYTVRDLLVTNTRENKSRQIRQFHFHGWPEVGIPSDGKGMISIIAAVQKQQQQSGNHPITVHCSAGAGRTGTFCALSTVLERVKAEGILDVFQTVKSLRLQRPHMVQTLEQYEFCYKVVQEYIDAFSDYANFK

As to `Cn1c(-c2ccccc2)c(-c2cn(CCC(=O)Nc3ccc(-c4ccccc4)cc3)nn2)c2cc(C(=O)O)c(O)cc21`, the IC50 in test [1] was over 50 µM; in test [2] it was 14.3 µM; in test [3] it was 25 µM; in test [5], over 50 µM. For the same compound, the inhibition entry in test [4] is “Active”. Moreover, the outcome in the test listed under Mus musculus was Active.
